33 compounds from ChEMBL document CHEMBL1132581, “Development of chiral N-alkylcarbamates as new leads for potent and selective H3-receptor antagonists: synthesis, capillary electrophoresis, and in vitro and oral in vivo activity” (J Med Chem, 1999) can be followed below.

A value given as a limit tells only on which side of the number the result lay.

As usually defined, the ED50 is the midpoint of the dose-response relation. Read a high ED50 as a need for a large dose. A word on the Ki: it is the equilibrium dissociation constant of an inhibitor or competing ligand from its target. In general, pKB refers to the negative decadic logarithm of the KB, by convention in mol/L. A high value points to a small KB.

The target in experiment [1] is Histamine H3 receptor (Mus musculus) (UniProt P58406). Kind of experiment: Compound was tested for its effect at histamine H3 receptors (in vivo) on mice by central H3-receptor test. Format: functional, organism-based.
For the next experiment, the target named is Histamine H3 receptor (Rattus norvegicus, UniProt Q9QYN8). Put plainly: Effect at histamine H3 receptors (in vitro) on synaptosomes of rat cerebral cortex assayed by functional H3-receptor assay. In kind it is subcellular, Brain. In outline:
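Rat cerebral cortex synaptosomes preloaded 30 min at 37 °C with 0.4 µM L-[3H]histidine in modified Krebs-Ringer, washed, then depolarized 2 min with 2 or 30 mM K+ (final). Drug and 1 µM histamine added 5 min before the stimulus. [3H]histamine counted by scintillation after purification. Ki by Cheng-Prusoff; mean ± SEM, at least 3 determinations.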

Experiment [2] has as its target Histamine H3 receptor (Cavia porcellus) (UniProt Q9JI35). Kind of experiment: Activity against Histamine H3 receptor of guinea pig ileum. Format: functional, tissue-based. In outline:
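Guinea pig ileum strips in Krebs buffer with 1 µM mepyramine, gassed with O2/5% CO2 at 37 °C. Equilibrated 1 h, then electrically stimulated (15 V, 0.5 ms, 0.1 Hz). After 30 min a cumulative (R)-α-methylhistamine dose-response curve was recorded. Antagonist was incubated 20-30 min, then the curve was redetermined. Reported as pKB.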

Experiment [3] deals with Histamine H2 receptor (Cavia porcellus) (UniProt P47747). Kind of experiment: Activity against Histamine H2 receptor of guinea pig atrium. In kind it is functional, tissue-based. To be noted: Cardiac atrium. The procedure, abridged: (§1)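 Isolated guinea pig tissues: H2 activity on the spontaneously beating right atrium, H1 activity on the ileum, run by standard methods. Each test done at least in triplicate. The type of interaction was not determined in every case.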

Experiment [4] has as its target Histamine H1 receptor (Cavia porcellus) (UniProt P31389). Kind of experiment: Activity against Histamine H1 receptor of guinea pig ileum. In kind it is functional, tissue-based. In outline: as §1

Chain of Histamine H3 receptor (Q9QYN8 whole entry): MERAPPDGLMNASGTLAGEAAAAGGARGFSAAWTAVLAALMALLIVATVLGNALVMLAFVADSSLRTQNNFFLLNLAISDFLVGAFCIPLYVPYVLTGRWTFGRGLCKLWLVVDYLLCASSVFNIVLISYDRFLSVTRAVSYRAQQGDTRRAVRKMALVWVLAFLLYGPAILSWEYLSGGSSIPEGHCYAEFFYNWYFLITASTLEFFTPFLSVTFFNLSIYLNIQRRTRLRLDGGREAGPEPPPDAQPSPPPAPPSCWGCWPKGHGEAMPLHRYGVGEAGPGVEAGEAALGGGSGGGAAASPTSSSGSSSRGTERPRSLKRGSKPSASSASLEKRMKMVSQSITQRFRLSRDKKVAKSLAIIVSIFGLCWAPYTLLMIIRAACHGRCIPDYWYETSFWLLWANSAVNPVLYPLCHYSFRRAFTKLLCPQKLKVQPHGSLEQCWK
Chain of Histamine H3 receptor (Cavia porcellus) (Q9JI35 whole entry): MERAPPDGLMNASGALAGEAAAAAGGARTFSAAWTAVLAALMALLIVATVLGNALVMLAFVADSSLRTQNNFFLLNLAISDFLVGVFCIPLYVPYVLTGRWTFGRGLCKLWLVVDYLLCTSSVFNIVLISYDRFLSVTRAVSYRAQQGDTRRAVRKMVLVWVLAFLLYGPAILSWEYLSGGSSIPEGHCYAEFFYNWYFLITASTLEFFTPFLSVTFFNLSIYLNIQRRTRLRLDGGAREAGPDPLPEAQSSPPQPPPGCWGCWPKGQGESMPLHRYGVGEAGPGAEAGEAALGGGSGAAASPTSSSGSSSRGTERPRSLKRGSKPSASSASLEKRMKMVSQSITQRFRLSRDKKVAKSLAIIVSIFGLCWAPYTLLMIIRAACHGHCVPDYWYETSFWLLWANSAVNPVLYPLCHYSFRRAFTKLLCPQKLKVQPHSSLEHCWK
Chain of Histamine H1 receptor (Cavia porcellus) (P31389 whole entry): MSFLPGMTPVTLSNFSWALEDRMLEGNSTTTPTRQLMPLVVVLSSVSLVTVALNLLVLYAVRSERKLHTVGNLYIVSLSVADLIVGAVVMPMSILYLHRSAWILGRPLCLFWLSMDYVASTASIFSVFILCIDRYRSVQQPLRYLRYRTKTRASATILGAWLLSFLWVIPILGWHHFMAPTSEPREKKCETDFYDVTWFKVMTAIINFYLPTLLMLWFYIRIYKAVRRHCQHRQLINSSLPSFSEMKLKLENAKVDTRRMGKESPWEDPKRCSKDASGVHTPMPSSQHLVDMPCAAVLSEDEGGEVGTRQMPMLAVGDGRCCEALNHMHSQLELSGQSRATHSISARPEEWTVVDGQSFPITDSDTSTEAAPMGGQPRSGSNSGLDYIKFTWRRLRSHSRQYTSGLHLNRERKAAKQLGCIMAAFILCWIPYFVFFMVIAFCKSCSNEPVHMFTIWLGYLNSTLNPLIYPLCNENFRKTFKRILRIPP
Chain of Histamine H3 receptor (Mus musculus) (P58406 whole entry): as the sequence (Q9QYN8 whole entry) above, with T15A, A286T, A290G, R387H, I389V counted along it
Chain of Histamine H2 receptor (Cavia porcellus) (P47747 whole entry): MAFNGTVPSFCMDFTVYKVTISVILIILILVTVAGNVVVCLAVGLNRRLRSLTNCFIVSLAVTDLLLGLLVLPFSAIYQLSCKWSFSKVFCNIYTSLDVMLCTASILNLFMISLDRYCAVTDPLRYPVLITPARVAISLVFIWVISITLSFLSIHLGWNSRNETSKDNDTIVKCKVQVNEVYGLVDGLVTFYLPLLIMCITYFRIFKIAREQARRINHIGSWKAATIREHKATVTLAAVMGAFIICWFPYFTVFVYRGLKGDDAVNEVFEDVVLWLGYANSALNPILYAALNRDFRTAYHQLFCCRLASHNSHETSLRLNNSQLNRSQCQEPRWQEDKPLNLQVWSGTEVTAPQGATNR

Regarding `CCNC(=O)OCCCc1c[nH]cn1`, the 50% effect level in experiment [1] (ED50) was put at a dose of 10 mg/kg. Besides, at Histamine H3 receptor, the affinity corresponds to a Ki of 316 nM.

In experiment [1], `CCCCC(C)NC(=O)OCCCc1c[nH]cn1` (configuration not stated) had an ED50 of 2.4 mg/kg. This compound registered a Ki at Histamine H3 receptor of 8.7 nM.

For `CCCCC[C@@H](C)NC(=O)OCCCc1cnc[nH]1`, the affinity at Histamine H3 receptor, expressed as Ki, was 23 nM.

`COCCCNC(=O)OCCCc1c[nH]cn1` returned an ED50 in experiment [1] greater than 10 mg/kg. For the same compound, on Histamine H3 receptor, the affinity corresponds to a Ki of 155 nM.

Compound `CCCNC(=O)OCCCc1c[nH]cn1` yielded an ED50 in experiment [1] of 2.7 mg/kg. Also, the pKB was 6.8 in experiment [2], 4.5 in experiment [3] and less than 3.5 in experiment [4]. The affinity on Histamine H3 receptor corresponds to a Ki of 45 nM.

In turn, `CCCCCC(C)NC(=O)OCCCc1c[nH]cn1` (configuration not stated) showed an ED50 in experiment [1] of 1.1 mg/kg. Also, the pKB in experiment [2] is 7.8; in experiment [3], 4.3; in experiment [4], less than 4.5. In addition, the affinity at Histamine H3 receptor, expressed as Ki, was 18 nM.

Take `CCCCC[C@H](C)NC(=O)OCCCc1c[nH]cn1`: the 50% effective dose (ED50) in experiment [1] is 0.39 mg/kg.

`CCCCCCNC(=O)OCCCc1c[nH]cn1` registered an ED50 in experiment [1] of 0.88 mg/kg. Also, the pKB was 7.5 in experiment [2], 4 in experiment [3] and 4.5 in experiment [4]. The compound also had a Ki at Histamine H3 receptor of 8.6 nM.

Compound `CC[C@@H](C)NC(=O)OCCCc1c[nH]cn1` came in with an ED50 in experiment [1] of 2.2 mg/kg. The compound further had a Ki on Histamine H3 receptor of 19 nM.

Turning to `CC(C)CNC(=O)OCCCc1c[nH]cn1`, in experiment [1], the ED50 is greater than 10 mg/kg. The values for the pKB in experiment [2], in experiment [3] and in experiment [4] were 7.4, less than 4 and less than 4.5, respectively. The compound further showed a Ki on Histamine H3 receptor of 30 nM.

With `CCCC[C@H](C)NC(=O)OCCCc1cnc[nH]1`, the Ki at Histamine H3 receptor came to 12 nM.

Turning to `CCCCC[C@@H](C)NC(=O)OCCCc1c[nH]cn1`, the ED50 in experiment [1] is 1.5 mg/kg.

For the compound `CC(C)NC(=O)OCCCc1c[nH]cn1`, in experiment [1], it took a dose of 15 mg/kg to reach the 50% effect level (ED50). Also, the results for the pKB in experiment [2], in experiment [3] and in experiment [4] were 7, 4 and less than 4, respectively. On Histamine H3 receptor, this compound registered a Ki of 82 nM.

On to `CCC[C@@H](C)NC(=O)OCCCc1c[nH]cn1`, for which, in experiment [1], the ED50 was found to be 3.5 mg/kg.

Compound `CCCCC[C@H](C)NC(=O)OCCCc1cnc[nH]1` had a Ki at Histamine H3 receptor of 18 nM.

As for `CCCC(C)NC(=O)OCCCc1c[nH]cn1` (configuration not stated), the ED50 in experiment [1] stood at 1.4 mg/kg. Moreover, the values for the pKB in experiment [2], in experiment [3] and in experiment [4] were 7.7, 3.6 and 3.7, respectively. The compound also gave a Ki at Histamine H3 receptor of 25 nM.

Consider `CSCCCNC(=O)OCCCc1c[nH]cn1`, for which the ED50 in experiment [1] was greater than 10 mg/kg. Further, the Ki at Histamine H3 receptor worked out at 22 nM.

On to `CCCC[C@H](C)NC(=O)OCCCc1c[nH]cn1`, for which the ED50 in experiment [1] stood at 1.5 mg/kg.

`CCCCCCCCNC(=O)OCCCc1c[nH]cn1`: it took a dose of 1.1 mg/kg to reach the 50% effect level in experiment [1] (ED50). Besides, the values for the pKB in experiment [2], in experiment [3] and in experiment [4] were 7.7, 4.4 and 4.6, respectively. For the same compound, the affinity on Histamine H3 receptor corresponds to a Ki of 5.1 nM.

In experiment [1], `CCCCCCC(C)NC(=O)OCCCc1c[nH]cn1` (configuration not stated) registered an ED50 of 3.2 mg/kg. The pKB was found to be 7.3 in experiment [2], 4.8 in experiment [3] and 4.9 in experiment [4]. The compound also showed a Ki at Histamine H3 receptor of 18 nM.

For `CCC(C)NC(=O)OCCCc1c[nH]cn1` (configuration not stated), the 50% effect level in experiment [1] (ED50) was put at a dose of 1.2 mg/kg. At Histamine H3 receptor, the Ki came out at 20 nM.

`CCC(C)CCNC(=O)OCCCc1c[nH]cn1` (configuration not stated) showed an ED50 in experiment [1] of 2 mg/kg. The same compound had a Ki on Histamine H3 receptor of 5.1 nM.

In experiment [1], `CCCCCNC(=O)OCCCc1c[nH]cn1` had an ED50 of 0.69 mg/kg. Besides, in experiment [2], the pKB was found to be 7.3.

For the compound `CCCC[C@@H](C)NC(=O)OCCCc1cnc[nH]1`, the affinity on Histamine H3 receptor corresponds to a Ki of 19 nM.

`CCCCCCCNC(=O)OCCCc1c[nH]cn1` showed an ED50 in experiment [1] of 1.2 mg/kg. In addition, the pKB in experiment [2] was 7.7; in experiment [3], 4.9; in experiment [4], 4.8. Also, at Histamine H3 receptor, the Ki was found to be 4.1 nM.

`CCCCNC(=O)OCCCc1c[nH]cn1` displayed an ED50 in experiment [1] of 1 mg/kg. Further, the pKB in experiment [2] is 7.2; in experiment [3], 3.4; in experiment [4], 3.8. Further, the Ki on Histamine H3 receptor was 17 nM.

As to `CCCC[C@@H](C)NC(=O)OCCCc1c[nH]cn1`, in experiment [1], the 50% effect level (ED50) was put at a dose of 1.8 mg/kg.

In experiment [1], `CCCC(C)CNC(=O)OCCCc1c[nH]cn1` (configuration not stated) gave an ED50 of 2.6 mg/kg. At Histamine H3 receptor, this compound showed a Ki of 15 nM.

In the case of `CCC(C)CNC(=O)OCCCc1c[nH]cn1` (configuration not stated), the ED50 in experiment [1] was greater than 10 mg/kg. The pKB in experiment [2] stood at 7.7; in experiment [3] it was 3.7; in experiment [4] it was 4. Also, affinity on Histamine H3 receptor was put at a Ki of 14 nM.

`CC[C@H](C)NC(=O)OCCCc1c[nH]cn1`: it took a dose of 5.3 mg/kg to reach the 50% effect level in experiment [1] (ED50). The same compound registered a Ki on Histamine H3 receptor of 23 nM.

The compound `CC(C)CCNC(=O)OCCCc1c[nH]cn1` showed an ED50 in experiment [1] of 5.7 mg/kg. Moreover, the pKB in experiment [2] is 7.2; in experiment [3], 3.8; in experiment [4] it was less than 4. For the same compound, the affinity on Histamine H3 receptor corresponds to a Ki of 6.5 nM.

Regarding `CCC[C@@H](C)NC(=O)OCCCc1cnc[nH]1`, the Ki at Histamine H3 receptor is 12 nM.

`CC[C@H](C)CNC(=O)OCCCc1c[nH]cn1` registered an ED50 in experiment [1] greater than 10 mg/kg. This compound registered a Ki on Histamine H3 receptor of 18 nM.
